Experimental data as given in paper PMC8146373 (Biochemical pharmacology, 2021).

How the values were obtained:
[1] = biological target: T1, GLP-1R (Homo sapiens, UniProt P43220); experiment: Allosteric activity studies; type: cell-based
[2] = biological target: T2, GLP-1R (Rattus norvegicus, UniProt P32301); experiment: cAMP assay; type: cell-based; conditions: INS-1 cells, 12.5 μM compound
T2 sequence (P32301 22-463): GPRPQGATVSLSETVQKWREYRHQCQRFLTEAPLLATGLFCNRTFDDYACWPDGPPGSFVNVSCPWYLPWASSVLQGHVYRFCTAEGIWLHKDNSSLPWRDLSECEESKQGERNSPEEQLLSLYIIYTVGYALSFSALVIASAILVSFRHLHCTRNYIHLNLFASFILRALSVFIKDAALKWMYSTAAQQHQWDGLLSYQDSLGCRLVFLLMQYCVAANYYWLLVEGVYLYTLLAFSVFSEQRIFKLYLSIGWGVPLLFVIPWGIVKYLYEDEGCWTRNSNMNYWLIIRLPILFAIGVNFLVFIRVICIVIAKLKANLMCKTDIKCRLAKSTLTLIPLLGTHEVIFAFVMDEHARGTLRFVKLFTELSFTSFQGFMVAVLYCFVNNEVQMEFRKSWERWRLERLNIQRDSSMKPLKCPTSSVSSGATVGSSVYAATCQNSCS
How it was run: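 INS-1 832/13 cells (passage 18–29) were detached at 80–90% confluency, spun 300xg for 3 min and diluted in stimulation buffer. […] Cells were incubated 30 min at RT. LANCE Ultra detection (Eu-cAMP, ULight antibody) was read as TR-FRET after 60 min at RT.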

[3] = biological target: T3, SCTR (Homo sapiens, UniProt P47872); experiment: SCTR PAM; type: cell-based
T3 sequence (P47872 23-440): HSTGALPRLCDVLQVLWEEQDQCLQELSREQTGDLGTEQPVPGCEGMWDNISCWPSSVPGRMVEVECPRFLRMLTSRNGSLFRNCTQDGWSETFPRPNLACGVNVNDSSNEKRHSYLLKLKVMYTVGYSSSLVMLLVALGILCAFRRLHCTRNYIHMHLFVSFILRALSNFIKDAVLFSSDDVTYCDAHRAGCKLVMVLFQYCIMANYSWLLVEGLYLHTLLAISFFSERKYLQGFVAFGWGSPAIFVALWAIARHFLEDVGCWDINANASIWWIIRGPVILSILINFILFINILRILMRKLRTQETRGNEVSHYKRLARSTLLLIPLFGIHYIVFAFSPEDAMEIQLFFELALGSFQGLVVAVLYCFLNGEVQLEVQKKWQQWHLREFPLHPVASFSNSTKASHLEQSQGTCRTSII

[4] = biological target: T1, GLP-1R; experiment: GLP-1R PAM; type: cell-based
[5] = test system: INS-1 832/13 cells; experiment: Glucose stimulated insulin secretion; type: cell-based, rat; conditions: 20 μM compound, 15 mM glucose
[6] = biological target: SNAP-SCTR (Homo sapiens, UniProt P47872); experiment: TR-FRET SNAP-SCTR competition binding with Fluo-Sec, HEK-293 SNAP-SCTR membranes
SNAP-SCTR, sequence (P47872 23-440): as above

[7] = biological target: T1, GLP-1R; experiment: GLP-1R agonist cAMP accumulation assay, GLP-1R-overexpressing HEK-293T cells; type: cell-based
[8] = biological target: SCTR K317C (Homo sapiens, UniProt P47872, K338C); experiment: Mutational study, cAMP assay in HEK-293 cells transiently expressing SCTR K317C; type: cell-based; conditions: 12.5–25 μM compound
SCTR K317C, sequence (P47872 22-440 K338C limits assumed): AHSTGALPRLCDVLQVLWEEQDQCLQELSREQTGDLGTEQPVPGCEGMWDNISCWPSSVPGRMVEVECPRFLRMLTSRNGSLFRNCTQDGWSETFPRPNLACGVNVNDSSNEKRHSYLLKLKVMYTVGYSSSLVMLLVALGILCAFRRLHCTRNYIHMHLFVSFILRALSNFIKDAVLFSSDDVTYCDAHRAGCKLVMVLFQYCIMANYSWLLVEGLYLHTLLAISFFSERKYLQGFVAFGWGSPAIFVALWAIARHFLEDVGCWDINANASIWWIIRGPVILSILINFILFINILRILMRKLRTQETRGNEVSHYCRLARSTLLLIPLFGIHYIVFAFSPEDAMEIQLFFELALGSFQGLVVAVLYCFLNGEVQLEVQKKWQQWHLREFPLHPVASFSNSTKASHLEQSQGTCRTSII
SCTR K317C, sequence (P09683 28-54 partner limits assumed): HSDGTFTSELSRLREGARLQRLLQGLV

[9] = biological target: GLP-1R C347A (Homo sapiens, UniProt P43220, C347A); type: cell-based; conditions: 12.5–25 μM compound
GLP-1R C347A, sequence (P43220 24-463 C347A): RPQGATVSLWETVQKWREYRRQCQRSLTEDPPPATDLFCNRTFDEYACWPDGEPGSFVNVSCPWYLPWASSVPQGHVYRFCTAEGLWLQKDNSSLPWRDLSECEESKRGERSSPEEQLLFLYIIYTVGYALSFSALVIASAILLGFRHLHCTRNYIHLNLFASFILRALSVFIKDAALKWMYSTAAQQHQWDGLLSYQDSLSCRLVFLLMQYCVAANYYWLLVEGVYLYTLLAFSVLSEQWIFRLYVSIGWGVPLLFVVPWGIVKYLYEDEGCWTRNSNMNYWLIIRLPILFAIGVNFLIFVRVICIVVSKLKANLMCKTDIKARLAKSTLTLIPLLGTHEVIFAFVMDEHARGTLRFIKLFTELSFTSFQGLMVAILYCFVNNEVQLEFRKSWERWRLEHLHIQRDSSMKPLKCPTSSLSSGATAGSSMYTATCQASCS
How it was run: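 HEK-293 cells were transfected with 0.5 μg DNA/well of GLP-1R WT or C347A construct and harvested after 24 h into stimulation buffer. Cells were added to wells with DMSO or 12.5–25 μM compound. […] HTRF cAMP readout; four-parameter variable-slope fit; duplicates, ≥3 experiments.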

[10] = biological target: SCTR K317A (Homo sapiens, UniProt P47872, K338A); experiment: Mutational study, cAMP assay in HEK-293 cells transiently expressing SCTR K317A; type: cell-based; conditions: 12.5–25 μM compound
SCTR K317A, sequence (P47872 22-440 K338A limits assumed): as the sequence (P47872 22-440 K338C limits assumed) above, with C317A counted along it

[11] = biological target: T1, GLP-1R; experiment: cAMP wash-out experiment, GLP-1R-overexpressing HEK-293T cells; type: cell-based; conditions: 25 μM compound, triple wash
[12] = biological target: T3, SCTR; experiment: SCTR Sec-FL; type: cell-based

T1 sequence (P43220 24-463): as the sequence (P43220 24-463 C347A) above, with A324C counted along it

Question: Which results are given for `CC[S+]([O-])c1nc(-c2cccc(OCc3ccccc3)c2)cc(C(F)(F)F)n1` (stereo not shown) [BETP, 4-(3-(Benzyloxy)phenyl)-2-(ethylsulfinyl)-6-(trifluoromethyl)pyrimidine]?
Answer: Kb [1]: 3 µM; cooperativity factor α, GLP-1(9–36) ([1]; GLP-1R-overexpressing cells): 137; cooperativity factor β, GLP-1(9–36) ([1]; GLP-1R-overexpressing cells): 5.5; effect on GLP-1 treatment [2]: did not show a significant positive effect; increase of efficacy of GLP-1(9–36) [2]: 106%; receptor activation by GLP-1(9–36) in presence of compound [2]: around 50%; EC50 [3]: 24 ± 12 µM; Emax ([3]; CHO-K1, read-out: SCTR PAM (3-pep mix) Emax): 51 ± 25%; EC50 [4]: 0.8 ± 0.2 µM; selectivity toward GLP-1Rs (over SCTR PAM potency) ([4]; GLP-1R EC50 vs SCTR PAM EC50): 30 fold; GLP-1R PAM (GLP-1) Emax ([4]; cAMP, EC20 of GLP-1, mean ± SD, n.d. = not detected): 76 ± 22%; insulin secretion with GLP-1(9–36) co-stimulation ([5]; 1 μM GLP-1(9–36)): elevated insulin secretion; interaction between compound and GLP-1(9–36) treatment (two-way ANOVA) [5]: significant interactions; insulin secretion in the absence of GLP-1(9–36) ([5]; vs DMSO): significantly enhanced; EC50 [6]: 17 ± 14 µM; Emax ([6]; read-out: SNAP-SCTR Binding Emax): 152 ± 11%; EC50 [7]: 0.8 ± 0.6 µM; GLP-1R agonist Emax ([7]; cAMP, no peptide ligand, mean ± SD, n.d. = not detected): 91 ± 16%; potentiating effects at SCTR K317C compared to WT [8]: neither mutating Lys-317 to alanine nor to cysteine had an impact; cooperative (PAM) effects on GLP-1(9–36) at GLP-1R C347A compared to WT [9]: eradicated; intrinsic agonist activity at GLP-1R C347A compared to WT [9]: eradicated; potentiating effects at SCTR K317A compared to WT [10]: neither mutating Lys-317 to alanine nor to cysteine had an impact; intrinsic activity (elevation of basal response), added before or after the wash step [11]: substantial intrinsic activity; EC50 [12]: 31 ± 19 µM; Emax ([12]; CHO-K1, read-out: SCTR Sec-FL (PAM) Emax): 42 ± 2%
